Reference: publication PMC7141570 (Febs Letters, 2000)
Several values for one entry are separate records, joined by “and”; a condition that tells them apart may be missing. Equal values may be shown once. Entries after “also recorded” stand apart in the source; their conditions may differ.

Key:
[1] = target: T1, APN in rat brain membranes (Rattus norvegicus, UniProt P15684); assay: Competition with [125I]RB 129 binding on rat brain membranes; details: for inhibition of specific [125I]RB 129 binding (qualitative): rat brain membranes
T1 sequence (P15684 1-965): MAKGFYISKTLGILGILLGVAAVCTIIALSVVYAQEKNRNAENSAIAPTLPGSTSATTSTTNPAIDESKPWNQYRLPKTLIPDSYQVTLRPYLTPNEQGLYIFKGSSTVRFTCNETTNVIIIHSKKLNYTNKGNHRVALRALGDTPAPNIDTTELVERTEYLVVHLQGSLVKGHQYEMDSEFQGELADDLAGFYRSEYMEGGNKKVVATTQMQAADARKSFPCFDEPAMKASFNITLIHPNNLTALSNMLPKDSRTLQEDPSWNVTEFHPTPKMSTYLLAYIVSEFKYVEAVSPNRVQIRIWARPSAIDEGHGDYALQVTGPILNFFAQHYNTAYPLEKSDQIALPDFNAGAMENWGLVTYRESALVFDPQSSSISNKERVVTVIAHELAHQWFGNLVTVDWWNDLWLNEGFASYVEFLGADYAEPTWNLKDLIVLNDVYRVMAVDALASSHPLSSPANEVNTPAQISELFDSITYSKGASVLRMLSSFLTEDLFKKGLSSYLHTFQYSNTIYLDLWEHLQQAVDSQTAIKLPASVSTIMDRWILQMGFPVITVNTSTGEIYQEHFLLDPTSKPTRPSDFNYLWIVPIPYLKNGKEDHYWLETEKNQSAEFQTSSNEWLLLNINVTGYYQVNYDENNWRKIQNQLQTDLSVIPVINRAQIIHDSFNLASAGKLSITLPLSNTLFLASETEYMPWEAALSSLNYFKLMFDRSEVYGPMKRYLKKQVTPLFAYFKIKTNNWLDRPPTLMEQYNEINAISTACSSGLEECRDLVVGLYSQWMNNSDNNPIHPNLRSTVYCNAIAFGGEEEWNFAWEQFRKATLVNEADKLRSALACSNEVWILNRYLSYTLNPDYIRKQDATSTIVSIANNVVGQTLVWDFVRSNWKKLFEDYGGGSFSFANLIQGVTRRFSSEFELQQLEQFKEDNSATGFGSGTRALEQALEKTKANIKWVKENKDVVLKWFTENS

recombinant pig APN [2] = target: T2, recombinant pig APN (Sus scrofa, UniProt P15145); type: binding; details: transfected COS-7 cell membranes
T2 sequence (P15145 1-963): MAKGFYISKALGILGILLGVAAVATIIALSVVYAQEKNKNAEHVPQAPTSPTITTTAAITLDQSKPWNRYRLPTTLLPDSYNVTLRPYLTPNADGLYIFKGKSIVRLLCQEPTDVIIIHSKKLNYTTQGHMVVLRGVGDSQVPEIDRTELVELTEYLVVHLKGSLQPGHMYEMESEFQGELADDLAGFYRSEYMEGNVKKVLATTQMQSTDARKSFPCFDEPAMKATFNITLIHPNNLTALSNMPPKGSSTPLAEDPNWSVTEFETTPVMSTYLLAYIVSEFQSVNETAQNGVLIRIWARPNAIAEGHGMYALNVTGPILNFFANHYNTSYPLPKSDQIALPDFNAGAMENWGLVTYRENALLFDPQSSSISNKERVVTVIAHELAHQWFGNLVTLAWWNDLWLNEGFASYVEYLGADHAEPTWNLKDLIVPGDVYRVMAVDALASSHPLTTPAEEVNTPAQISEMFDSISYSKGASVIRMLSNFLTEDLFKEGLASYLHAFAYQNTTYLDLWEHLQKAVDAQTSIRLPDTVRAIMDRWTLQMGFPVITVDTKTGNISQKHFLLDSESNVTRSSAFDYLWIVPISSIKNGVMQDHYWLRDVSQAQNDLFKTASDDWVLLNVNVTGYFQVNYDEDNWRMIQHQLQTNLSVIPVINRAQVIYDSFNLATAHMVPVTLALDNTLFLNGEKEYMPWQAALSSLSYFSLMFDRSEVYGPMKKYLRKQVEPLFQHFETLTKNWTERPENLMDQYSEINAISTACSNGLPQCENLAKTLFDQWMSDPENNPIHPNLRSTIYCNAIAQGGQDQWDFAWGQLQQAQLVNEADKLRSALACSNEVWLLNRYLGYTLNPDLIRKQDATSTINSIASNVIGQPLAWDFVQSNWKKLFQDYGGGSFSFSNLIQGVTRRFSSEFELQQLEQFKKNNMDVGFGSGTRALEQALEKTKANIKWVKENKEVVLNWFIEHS

pure porcine APN = details: read-out: K i in enzymatic studies; cited from earlier work
recombinant pig APN [3] = target: T2, recombinant pig APN; type: binding
In short: (§1)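 Pig APN cDNA, wild-type or E350A, in pcDNA3 was electroporated (50 μg per 10×10^6 cells) into COS-7 cells grown in DMEM with 10% FCS, then kept 48 h at 37°C. Membranes (100 000×g) were resuspended in 50 mM Tris–HCl pH 7.4 with 0.02% bacitracin, 50–100 μg protein/tube. Saturation used 0.075–8 nM [125I]RB 129 for 80 min at 35°C with thiorphan, 1 μM RB 129 for nonspecific binding, GF/B filtration and Scatchard analysis.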

APN mutant E^350A = target: T3, APN mutant E^350A (Sus scrofa, UniProt P15145, E350A); assay: [125I]RB 129 binding to mutated APN expressed in COS-7 cells; parameters: species or system pig; details: E^350A mutated APN in COS-7 cells
T3 sequence (P15145 2-963 E350A): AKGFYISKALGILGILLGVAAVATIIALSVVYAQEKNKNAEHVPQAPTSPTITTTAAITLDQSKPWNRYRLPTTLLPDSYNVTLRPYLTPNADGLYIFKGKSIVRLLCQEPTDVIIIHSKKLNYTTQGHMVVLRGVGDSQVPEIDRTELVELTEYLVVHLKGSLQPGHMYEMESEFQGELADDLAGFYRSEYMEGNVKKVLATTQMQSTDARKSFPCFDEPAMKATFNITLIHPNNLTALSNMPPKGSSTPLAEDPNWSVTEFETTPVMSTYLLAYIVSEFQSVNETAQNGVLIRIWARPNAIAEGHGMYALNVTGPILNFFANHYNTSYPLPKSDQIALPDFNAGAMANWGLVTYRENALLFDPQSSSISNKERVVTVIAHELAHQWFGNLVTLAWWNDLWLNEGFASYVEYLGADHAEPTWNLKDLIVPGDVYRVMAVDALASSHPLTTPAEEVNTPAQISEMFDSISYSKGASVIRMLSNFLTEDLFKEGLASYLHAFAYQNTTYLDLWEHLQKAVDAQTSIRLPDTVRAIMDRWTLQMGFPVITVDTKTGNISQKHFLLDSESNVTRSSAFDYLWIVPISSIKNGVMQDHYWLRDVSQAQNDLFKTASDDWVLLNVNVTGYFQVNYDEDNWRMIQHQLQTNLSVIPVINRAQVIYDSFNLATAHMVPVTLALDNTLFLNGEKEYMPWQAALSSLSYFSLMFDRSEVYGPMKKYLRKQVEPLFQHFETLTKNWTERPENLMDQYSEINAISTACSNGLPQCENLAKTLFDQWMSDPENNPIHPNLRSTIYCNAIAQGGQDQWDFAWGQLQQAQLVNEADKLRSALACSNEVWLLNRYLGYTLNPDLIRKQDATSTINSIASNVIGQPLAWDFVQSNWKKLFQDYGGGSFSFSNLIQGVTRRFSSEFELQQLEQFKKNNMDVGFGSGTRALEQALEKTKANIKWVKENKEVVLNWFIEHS
In short: as §1

[4] = target: T1, APN in rat brain membranes; assay: [125I]RB 129 kinetic and saturation binding to rat brain membranes
In short: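 Rat brain minus cerebellum homogenised in 50 mM Tris–HCl pH 7.4, spun at 1000×g then 100 000×g; pellet resuspended in buffer with 0.02% bacitracin, 0.4–0.6 mg protein/ml. Incubations at 35°C with thiorphan. Kinetics used 100 pM [125I]RB 129, with dissociation started by 1 μM unlabeled RB 129 after 120 min. Saturation ran 0.075–8 nM for 80 min. Nonspecific binding defined with 1 μM RB 129; bound ligand collected on GF/B filters.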

NEP = details: read-out: K i for NEP; enzymatic assay; cited from earlier work

O=C(CC(Cc1ccccc1)C(=O)N[C@@H](Cc1ccccc1)C(=O)O)NO (stereo partly shown) [RB 38A]
fold lower affinity in rat brain binding versus enzymatic assay ([1]; rat brain membrane K i vs enzymatic K i on porcine APN): more than 10 fold | inhibition of specific [125I]RB 129 binding (qualitative) [1]: concentration‐dependent inhibition | inhibition of specific [125I]RB 129 binding (qualitative) (recombinant pig APN [2]): concentration‐dependent inhibition | Ki (pure porcine APN): 120 nM

C[C@H](N)P(=O)(O)C[C@@H](Cc1ccccc1)C(=O)N[C@@H](Cc1ccc(O)c([125I])c1)C(=O)O [[^125I]RB 129, 2(S)‐benzyl‐3‐[hydroxy(1′(R)‐aminoethyl)phosphinyl]propanoyl‐L‐3‐[^125I]iodotyrosine]
specific binding at routine protein concentration (recombinant pig APN [3]; 50–100 μg/ml recombinant APN protein): 80–98% | specific binding at the K d value (recombinant pig APN [3]; recombinant APN in COS-7 cells): ~92% | maximal capacity of binding sites (B max) (recombinant pig APN [3]; recombinant APN wild-type in COS-7 cells): 650±67 fmol/mg of protein | specific binding on mutated APN (APN mutant E^350A): No specific binding; also recorded: non‐measurable specific binding | association rate constant, k +1 ([4]; 100 pM ligand, 35°C, rat brain membranes): 1.58e+06 M⁻¹ s⁻¹ | incubation time to reach binding equilibrium ([4]; 100 pM, 35°C): 80 min | specific binding at routine protein concentration ([4]; 0.4–0.6 mg/ml rat brain membrane protein): 80–98% | dissociation rate constant (k −1) ([4]; dissociation initiated with 1 μM unlabeled RB 129, 35°C): 0.022 min⁻¹ | specific binding at the K d value ([4]; rat brain homogenates): 95% | maximal capacity of binding sites (B max) ([4]; saturation, rat brain homogenates): 722±88 fmol/mg of protein and 722 fmol/mg of protein

C[C@H](N)P(=O)(O)C[C@@H](Cc1ccccc1)C(=O)N[C@@H](Cc1ccc(O)c(I)c1)C(=O)O [RB 129, 2(S)‐benzyl‐3‐[hydroxy(1′(R)‐aminoethyl)phosphinyl]propanoyl‐L‐3‐iodotyrosine]
inhibition of specific [125I]RB 129 binding (qualitative) [1]: concentration‐dependent inhibition | inhibition of specific [125I]RB 129 binding (qualitative) (recombinant pig APN [2]): concentration‐dependent inhibition | Ki (NEP): 23.6 nM

NC(CS)Cc1ccccc1 (stereo not shown) [Phe‐thiol]
inhibition of specific [125I]RB 129 binding (qualitative) [1]: concentration‐dependent inhibition | Ki (pure porcine APN): 12.1 nM
